From ChEMBL document CHEMBL1128283, “Novel modified carboxy terminal fragments of neuropeptide Y with high affinity for Y2-type receptors and potent functional antagonism at a Y1-type receptor” (J Med Chem, 1995) come the findings set out here.

The target in experiment [1] is T1, Neuropeptide Y receptor type 2 (Rattus norvegicus, UniProt Q9ERC0).
T1 sequence (Q9ERC0 whole entry): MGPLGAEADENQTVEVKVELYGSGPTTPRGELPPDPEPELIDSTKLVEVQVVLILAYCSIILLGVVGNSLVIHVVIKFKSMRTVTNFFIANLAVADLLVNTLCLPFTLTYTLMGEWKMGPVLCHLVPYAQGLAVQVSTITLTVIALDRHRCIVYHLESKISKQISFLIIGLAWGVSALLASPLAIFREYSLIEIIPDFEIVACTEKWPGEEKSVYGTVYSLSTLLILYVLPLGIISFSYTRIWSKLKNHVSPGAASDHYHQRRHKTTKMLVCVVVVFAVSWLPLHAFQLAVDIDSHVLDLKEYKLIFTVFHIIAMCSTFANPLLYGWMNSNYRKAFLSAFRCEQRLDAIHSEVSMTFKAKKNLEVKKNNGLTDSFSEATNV
In words: 50% displacement of specifically bound [3H]NPY2 from rat brain membranes. Format: cell membranes, Membrane.

Experiment [2] deals with HEL. The experiment is described as follows: (§1) Inhibition of NPY1-induced ([Ca2+]) release in HEL cell was determined at 100 nM. Set-up: scale not given: the % may be the effect or the level left. Format: functional, Homo sapiens. In short, it runs like this: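 HEL cells loaded with fura-2 and kept in suspension; calcium read as the 340/380 nm ratio. Peptide tested at 100 nM, added 30 s before NPY. Agonist activity expressed as percent of the response to 100 nM NPY. Inhibition measured against the 5 nM NPY response.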

Experiment [3] deals with HEL. The experiment is described as follows: Inhibition of NPY-induced ([Ca2+]) release in HEL cell was determined. Format: functional, cell-based. The following applies: Homo sapiens.
The subject of experiment [4] is HEL. Described as §1. Format: functional. The settings on record: Homo sapiens, read-out: ED50 (the source's name).

Where only a bound is given, the exact number is not on record here.

In turn, H-YINLITRLY-NH2 yielded an IC50 in experiment [1] of 2.1 µM. Also, in experiment [2], the Activity is 0%.

H-NLIYRLRY-NH2: in experiment [1], the half-inhibitory concentration (IC50) worked out at 0.31 µM.

H-YINPIYRLRY-NH2 [listing 1 of 2 here] had an IC50 in experiment [3] of 0.1 µM.

H-INLIYRLRY-NH2 [listing 1 of 2 here] yielded a half-maximal inhibitory concentration (IC50) in experiment [1] of 0.037 µM.

H-YINLIYRLRY-NH2 gave an IC50 in experiment [1] of 0.008 µM. In experiment [4], the EC50 stood at 0.0088 µM.

In turn, H-LIYRLRY-NH2 registered an IC50 in experiment [1] of 0.4 µM.

As to H-HYINLIYRLRY-NH2, the IC50 in experiment [1] came out at 0.012 µM. The same substance gave an Activity in experiment [2] of 100%.

Substance H-TRQRY-NH2 returned a half-inhibitory concentration (IC50) in experiment [1] greater than 100 µM.

The substance H-YINLITRQRY-NH2 returned an IC50 in experiment [1] of 30 µM. For the same substance, the Activity in experiment [2] turned out to be 0%.

Turning to H-YINPIYRLRY-NH2 [listing 2 of 2 here], the IC50 in experiment [1] came out at 0.044 µM.

In the case of H-INPIYRLRY-NH2, the IC50 was 0.174 µM in experiment [1] and 0.009 µM in experiment [3].

“H-RHYINLITRQRY-NH2 [listing 1 of 2 here]”: in experiment [2], the Activity is given as 0%.

H-RHYINLIYRLRY-NH2 showed an IC50 in experiment [1] of 0.012 µM. This substance also displayed an Activity in experiment [2] of 100%.

For the substance H-IYRLRY-NH2, in experiment [1], the IC50 is 2.95 µM.

On to H-INLIYRLRY-NH2 [listing 2 of 2 here], for which the Activity in experiment [2] is recorded as 33%.

In the case of “H-RHYINLITRQRY-NH2 [listing 2 of 2 here]”, the IC50 in experiment [1] worked out at 1.3 µM.

In general, IC50 refers to the concentration needed to halve the response being measured.
